The source of these data is ChEMBL document CHEMBL3244330, “Structure--activity relationships of n-substituted dopamine and 2-amino-6,7-dihydroxy-1,2,3,4-tetrahydronaphthalene analogues: behavioral effects in lesioned and reserpinized mice” (J Med Chem, 1979).

Experiment [1] relates to Mus musculus. Nature of the experiment: Postural effect on caudectomized Swiss albino mouse assessed as latency to onset time of asymmetric postural effect at 25 mg/kg, ip. The note with it: route intraperitoneal. Type of experiment: functional. In short, it runs like this: (§1)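 Male Swiss albino Hale-Stoner mice with a right caudectomy made by suction. A lesion was accepted if the mouse responded to apomorphine 4 weeks after surgery. Compounds were dissolved in 0.9% saline and injected ip at random into groups of six, with a maximum dose of 0.348 mmol/kg. 18 mice were used per compound, and mice were retested after 5–6 day intervals. Onset and duration of the asymmetric posture are reported as mean ± SE from six animals.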

In experiment [2] the test system is Mus musculus. Put plainly: Postural effect on caudectomized Swiss albino mouse assessed as latency to onset time of asymmetric postural effect at 50 mg/kg, ip. Type of experiment: functional. As to conditions: route intraperitoneal. In a few lines: as §1
The test system of experiment [3] is Mus musculus. Put plainly: Postural effect on caudectomized Swiss albino mouse assessed as time duration of asymmetric posture at 25 mg/kg, ip. The experiment is classed as functional. As to conditions: route intraperitoneal. In a few lines:
as §1

For experiment [4], the system named is Mus musculus. Put plainly: Postural effect on caudectomized Swiss albino mouse assessed as time duration of asymmetric posture at 50 mg/kg, ip. The experiment is classed as functional. As to conditions: route intraperitoneal. In a few lines:
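Male Swiss albino Hale-Stoner mice given a right caudectomy by suction. The lesion counted as successful if the mice reacted to apomorphine 4 weeks later. Drug was given ip in 0.9% saline, up to 0.348 mmol/kg, to randomised groups of six, with 5-6 days before reuse. Onset and duration of asymmetric posture are reported as mean ± SE from six animals.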

Experiment [5] concerns Mus musculus. Nature of the experiment: Reversal of reserpine-induced catalepsy in ip dosed Swiss albino (CD1) mouse. The experiment is classed as functional. In a few lines:
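Male Swiss albino CD1 mice, 5 weeks old, got reserpine 5 mg/kg ip, then α-MTM 250 mg/kg ip 17 h later, then the test drug ip 4 h after that. Catalepsy was scored by the rubber-stopper test (time to step off the stopper). At least four doses were used, with ≥8 mice per dose. ED50 was taken from a log-probit plot of percent responders against dose.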

For experiment [6], the system named is Mus musculus. Nature of the experiment: Postural effect on caudectomized Swiss albino mouse assessed as latency to onset time of asymmetric postural effect at 96 mg/kg, ip. Type of experiment: functional, organism-based. Also noted: dose 96 mg/kg. In a few lines: as §1
The test system of experiment [7] is Mus musculus. Put plainly: Postural effect on caudectomized Swiss albino mouse assessed as latency to onset time of asymmetric postural effect at 26.8 mg/kg, ip. The experiment is classed as functional, organism-based. Also noted: dose 26.8 mg/kg. In short, it runs like this: (§2)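 Male Swiss albino Hale-Stoner mice with right caudectomy by suction, used if responsive to apomorphine 4 weeks post-lesion. Compound in 0.9% saline given ip, maximum 0.348 mmol/kg. 18 mice per compound in random groups of six, retested after 5–6 day intervals. Onset latency and duration of asymmetric posture recorded; mean ± SE from six animals.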

For experiment [8], the system named is Mus musculus. Put plainly: Postural effect on caudectomized Swiss albino mouse assessed as latency to onset time of asymmetric postural effect at 107.2 mg/kg, ip. As to conditions: route intraperitoneal. The experiment is classed as functional. In a few lines: as §2
Experiment [9] concerns Mus musculus. Nature of the experiment: Postural effect on caudectomized Swiss albino mouse assessed as time duration of asymmetric posture at 107.2 mg/kg, ip. The note with it: route intraperitoneal. Type of experiment: functional. In short, it runs like this: as §2
In experiment [10] the test system is Mus musculus. Nature of the experiment: Postural effect on caudectomized Swiss albino mouse assessed as latency to onset time of asymmetric postural effect at 100.5 mg/kg, ip. Type of experiment: functional, organism-based. More on the design: dose 100.5 mg/kg. In a few lines: as §1
In experiment [11] the test system is Mus musculus. Put plainly: Postural effect on caudectomized Swiss albino mouse assessed as time duration of asymmetric posture at 1 mg/kg, ip. The note with it: route intraperitoneal. Type of experiment: functional. In a few lines:
as §1

In experiment [12] the test system is Mus musculus. Put plainly: Postural effect on caudectomized Swiss albino mouse assessed as latency to onset time of asymmetric postural effect at 1 mg/kg, ip. Type of experiment: functional. The note with it: route intraperitoneal. In short, it runs like this: as §1
Experiment [13] has as its system Mus musculus. Nature of the experiment: Postural effect on caudectomized Swiss albino mouse assessed as latency to onset time of asymmetric postural effect at 85 mg/kg, ip. The experiment is classed as functional, organism-based. More on the design: dose 85 mg/kg. In a few lines:
as §1

The subject of experiment [14] is Mus musculus. Nature of the experiment: Postural effect on caudectomized Swiss albino mouse assessed as latency to onset time of asymmetric postural effect at 104.8 mg/kg, ip. Type of experiment: functional, organism-based. Also noted: dose 104.8 mg/kg. In short, it runs like this: as §1
The test system of experiment [15] is Mus musculus. Nature of the experiment: Postural effect on caudectomized Swiss albino mouse assessed as latency to onset time of asymmetric postural effect at 90.8 mg/kg, ip. Also noted: dose 90.8 mg/kg. The experiment is classed as functional, organism-based. In short, it runs like this:
as §1

Experiment [16] relates to Mus musculus. Put plainly: Postural effect on caudectomized Swiss albino mouse assessed as latency to onset time of asymmetric postural effect at 102.2 mg/kg, ip. The experiment is classed as functional, organism-based. Also noted: dose 102.2 mg/kg. In a few lines:
as §2

The test system of experiment [17] is Mus musculus. Nature of the experiment: Postural effect on caudectomized Swiss albino mouse assessed as latency to onset time of asymmetric postural effect at 30.4 mg/kg, ip. Type of experiment: functional. The note with it: route intraperitoneal. In short, it runs like this: as §2
The test system of experiment [18] is Mus musculus. Nature of the experiment: Postural effect on caudectomized Swiss albino mouse assessed as latency to onset time of asymmetric postural effect at 60.8 mg/kg, ip. Type of experiment: functional. As to conditions: route intraperitoneal. In a few lines:
as §2

Experiment [19] has as its system Mus musculus. Nature of the experiment: Postural effect on caudectomized Swiss albino mouse assessed as time duration of asymmetric posture at 30.4 mg/kg, ip. The experiment is classed as functional. As to conditions: route intraperitoneal. In a few lines:
as §2

The test system of experiment [20] is Mus musculus. Nature of the experiment: Postural effect on caudectomized Swiss albino mouse assessed as time duration of asymmetric posture at 60.8 mg/kg, ip. The experiment is classed as functional. The note with it: route intraperitoneal. In a few lines:
as §2

Experiment [21] relates to Mus musculus. Nature of the experiment: Postural effect on caudectomized Swiss albino mouse assessed as latency to onset time of asymmetric postural effect at 120 mg/kg, ip. The experiment is classed as functional, organism-based. More on the design: dose 120 mg/kg. In short, it runs like this: as §1

Calls of active or inactive are those of the source. The rule behind the calls is not given here.

The ED50 is the dose at which the effect has come halfway, by size or by number of responders. In the case of `CCCCN(CCC)CCc1ccc(O)c(O)c1.Cl`, the Time in the experiment on Mus musculus [1] was found to be 3.7 min; with Mus musculus [2], 3.7 min; in the experiment with Mus musculus [3] it was 6.4 min; in the experiment on Mus musculus [4], 25.8 min. The ED50 in the experiment on Mus musculus [5] was found to be 8.6 mg/kg.

For the compound `CN(C)CCc1ccc(O)c(O)c1`, in the experiment with Mus musculus [6], the outcome was inactive.

Turning to `CN(CCc1ccccc1)CCc1ccc(O)c(O)c1.Cl`, the result in the experiment on Mus musculus [7] was inactive. In addition, the Time in the experiment with Mus musculus [8] was determined as 6.9 min; in the experiment with Mus musculus [9], 21.2 min. In addition, the ED50 in the experiment on Mus musculus [5] was found to be 101 mg/kg.

Consider `CC(C)CNCCc1ccc(O)c(O)c1`, for which the outcome in the experiment with Mus musculus [10] was inactive.

`CCCCCN(C)CCc1ccc(O)c(O)c1.Cl`: the ED50 in the experiment with Mus musculus [5] came to 46 mg/kg.

Take `CN1CCc2cccc3c2[C@H]1Cc1ccc(O)c(O)c1-3.CN1CCc2cccc3c2[C@H]1Cc1ccc(O)c(O)c1-3.Cl.Cl.O` [APOMORPHINE HYDROCHLORIDE]: the Time with Mus musculus [11] stood at 12.8 min; with Mus musculus [12], 4.6 min. The ED50 with Mus musculus [5] was 0.11 mg/kg.

Turning to `CNCCc1ccc(O)c(O)c1`, the outcome in the experiment with Mus musculus [13] was inactive.

With `CCCCN(CCCC)CCc1ccc(O)c(O)c1`, the result in the experiment with Mus musculus [14] was inactive.

In the case of `CCCCCNCCc1ccc(O)c(O)c1`, the outcome in the experiment on Mus musculus [15] was inactive.

For the compound `Oc1ccc(CCNCCc2ccccc2)cc1O`, in the experiment with Mus musculus [16], the outcome was inactive.

In the case of `CCCN(CCCc1ccccc1)CCc1ccc(O)c(O)c1.Cl`, the Time stood at 7.6 min in the experiment with Mus musculus [17], 5.8 min with Mus musculus [18], 6.4 min in the experiment on Mus musculus [19] and 18.2 min in the experiment on Mus musculus [20]. For the same compound, in the experiment with Mus musculus [5], the ED50 came to 9 mg/kg.

`CCCN(C)CCc1ccc(O)c(O)c1.Cl`: the result with Mus musculus [21] was Active. In the experiment with Mus musculus [5], the ED50 is 55 mg/kg.
